# From PubChem BioAssay
# NadD inh: NadD (S. aureus) enzyme inhibition | 360,000 compounds, 0.78% hits | purified NadD enzyme, colorimetric absorbance read-out | inhibition, % at 20 µM; in the data active = inhibition above about 26%
# Beta2AR agonist: agonists of human beta-2 adrenergic receptor inducing internalization; P07550; Am2.2-beta2AR cells, FAP receptor internalization, flow cytometry; response, % (concentration not given with the values); 340,000 compounds, 0.43% hits; AID 504454;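 active = response above a set limit, near 3 SD of response in nonfluorescent compounds, cut at about 42% in these data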
# ABHD5-PLIN5 inh: inhibitors of human ABHD5-perilipin-5 interaction. inhibition, % at 4 µM. Q00G26+Q8WTS1. 360,000 compounds, 0.78% hits. Split G. princeps luciferase complementation, luminescence, 4 h;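 active = inhibition above the mean inhibition across every tested compound plus 3 SD, cut at about 22% in these data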;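 note: 0% = DMSO only wells and the 100% control is not disclosed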
# GRK2 aptamer HTS: blocks RNA aptamer binding to human GRK2; P25098; bead flow cytometry, FAM-aptamer displacement from GRK2; inhibition of aptamer binding, % at 10 µM; 330,000 compounds, 0.59% hits;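 active = inhibition of aptamer binding above 40%, roughly 3 SD of noise, on plates passing a quality check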;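 note: median bead fluorescence of bound FAM aptamer so fluorescent compounds give negative values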
# SENP1 inh: SENP1 (human) catalytic domain inhibition; 360,000 compounds, 0.21% hits; Q9P0U3; inhibition, % at 10 µM; recombinant SENP1 catalytic domain, CyPet-SUMO1-YPet FRET cleavage;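 active = inhibition at least 30% at 10 µM, raw YFP signal under a set limit, fluorescence ratio 0.5 to 1.5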;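 note: 0% = enzyme with DMSO and 100% = no enzyme wells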
# Target sequence (Q9P0U3 419-644 limits assumed): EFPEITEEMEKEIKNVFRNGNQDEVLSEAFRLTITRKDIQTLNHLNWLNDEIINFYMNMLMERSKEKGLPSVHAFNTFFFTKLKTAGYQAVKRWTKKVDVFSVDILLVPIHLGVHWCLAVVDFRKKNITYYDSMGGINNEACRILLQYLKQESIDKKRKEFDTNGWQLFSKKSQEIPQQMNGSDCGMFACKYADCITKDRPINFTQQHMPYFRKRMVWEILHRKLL
#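 Test system: human SENP1 catalytic domain; medium: Tris pH 8 buffer plus EDTA, NaCl, BME, BSA, NP40, catalase; incubation: 50 min reaction at room temperature; technique: FRET, CFP and YFP emission; controls: no-enzyme low control and enzyme-plus-DMSO high control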
# ABHD5-PLIN5 conf: confirmation of human ABHD5-PLIN5 interaction inhibitors; shares compounds with ABHD5-PLIN5 inh; biochemical ABHD5-PLIN5 interaction, luminescence; inhibition, % at 4 µM; 2,200 compounds, 67% hits; AID 651612; in the data active = inhibition above about 23%;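 note: 0% = DMSO vehicle wells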
# HNF4 counter: HNF4 split-luciferase signal hit, counter-screen. shares compounds with ABHD5-PLIN5 inh. HNF4 dimerization, luminescence, biochemical. inhibition, % at 4 µM. 2,200 compounds, 77% hits. AID 651674;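 active = mean inhibition across replicate wells exceeding the computed hit threshold, cut at about 13% in these data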;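 note: light from luciferase halves that rejoin when HNF4 fusion proteins dimerize; 0% = DMSO only wells and the 100% control is not given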
# * hit, by the source's call; . = not tested or not shown. In the library only some 2.5% were active in any assay of this set; here they are far more common.
SMILES,NadD inh,Beta2AR agonist,ABHD5-PLIN5 inh,GRK2 aptamer HTS,SENP1 inh,ABHD5-PLIN5 conf,HNF4 counter
CC(OC(=O)c1cc(=O)[nH]c2ccccc12)C(=O)NC1CCCCC1C (stereo not drawn),-1,-15,-2,3,4,.,.
Cc1ccc(S(=O)(=O)N2CCCCC2)cc1NC(=O)c1cnccn1,-3,5,-12,.,0,.,.
CCS(=O)(=O)c1ncc(Cl)c(C(=O)Nc2ccc(S(=O)(=O)N3CCC(C)CC3)cc2)n1,-3,24,73*,0,0,99*,103*
CC(C)C1N=C(c2ccc3c(c2)OCO3)CC(c2ccccc2O)N1 (stereo not drawn),4,1,56*,3,-15,58*,82*
CC(=O)Nc1ccc(OC(=O)c2cc3cc(Br)ccc3oc2=O)cc1,1,-3,11,4,11,.,.
O=C(O)CCC(=O)Nc1ccc(SSc2ccc(NC(=O)CCC(=O)O)cc2)cc1,-4,-4,44*,3,3,47*,115*
C/C(=N\Nc1ccc(S(=O)(=O)Nc2ccc(Cl)cc2)cc1[N+](=O)[O-])c1ccc(N2CCOCC2)cc1,19,-1,-5,1,3,.,.
COc1cc(CNC(C)(C)CO)cc(Br)c1OCc1ccc(Cl)cc1Cl,-5,26,34*,0,2,20,4
COc1ccc(C=O)c(-c2c(CCO)sc3ccccc23)c1,6,.,-2,.,-1,.,.
COc1ccc(C(=O)NCCN2CCCC2)cc1,-4,-5,1,0,-2,.,.
CC(C)(C)C(=O)c1sc2nc(-c3cccs3)cc(C(F)(F)F)c2c1N,-2,-728,-8,8,-28,.,.
CS(=O)(=O)N1CCc2cc(NC(=O)c3ccc(Cl)cc3Cl)ccc21,-7,-13,2,0,1,.,.
Cc1cccc(N2CCN(C(=S)Nc3ccc4nc(N5CCN(C)CC5)cc(C)c4c3)CC2C)c1 (stereo not drawn),-3,15,25*,0,-10,10,-4
Cc1ccc(-n2ncc3c2CCCC3NC(=O)CCc2cnccn2)cc1C (stereo not drawn),-1,-3,-2,0,0,.,.
O=S1(=O)CCOCCN1Cc1ccc(Cl)cc1Cl,.,.,.,6,.,.,.
CCn1c(SCC(=O)Nc2ccc(-c3nc4ccc(C)cc4s3)cc2)nnc1-c1ccccc1,.,.,.,4,.,.,.
O=C(NCc1ccccc1)C(C1CC1)n1c(=O)c(-c2ccco2)nc2ccccc21 (stereo not drawn),.,.,38*,.,-45,37*,13*
O=C(CCNS(=O)(=O)c1ccc(Cl)cc1)N1CCN(c2ccccn2)CC1,5,0,-4,0,1,.,.
O=C(NCc1ccccc1)C(c1ccccc1)N(C(=O)c1csnn1)C1CCCC1 (stereo not drawn),2,1,5,0,2,.,.
COc1ccc(C(=O)N=C2SC3CS(=O)(=O)CC3N2c2ccc(C(C)=O)cc2)cc1 (stereo not drawn),2,-3,-2,1,4,.,.
CC(=O)Oc1ccccc1C(=O)C=Cc1cccc([N+](=O)[O-])c1,-2,65*,99*,.,3,104*,109*
Cc1ccccc1-n1ccnc1SCC(=O)NCC1CCCO1 (stereo not drawn),-4,1,4,0,-1,.,.
CC(OC(=O)/C=C/c1ccc2ccccc2n1)C(=O)Nc1ccc(S(N)(=O)=O)cc1 (stereo not drawn),4,4,25*,7,-1,28*,21*
CCCCCn1c2c(c(=N)c3ccccc31)CCC2,15,-13,-3,0,0,.,.
COc1cc(C=C2C(=O)C=CC2=O)ccc1O,7,.,99*,.,2,94*,108*
SMILES,NadD inh,Beta2AR agonist,ABHD5-PLIN5 inh,GRK2 aptamer HTS,SENP1 inh,ABHD5-PLIN5 conf,HNF4 counter
CC(=O)c1ccc(N2CCN(S(=O)(=O)c3ccc4c(c3)C(Cl)(Cl)C(=O)N4)CC2)cc1,22,.,31*,.,-5,56*,51*
CN(C(=O)c1ccc(-c2nn(C)c(=O)c3ccccc23)cc1)C1CCCCC1,1,7,4,4,1,.,.
COc1ccc(/C=C/C(=O)c2ccc(NC3=NCCCS3)cc2)cc1OC,3,9,36*,0,-39,47*,40*
Cc1ccccc1NC(=O)CCC(=O)N/N=C/c1cc([N+](=O)[O-])ccc1O,-5,10,-3,1,15,.,.
Cc1ccccc1Cn1c(=O)n(Cc2ccco2)c(=O)c2ccccc21,6,-1,9,1,1,.,.
COc1cccc(C2(O)CCN(C(=O)c3cccs3)CC2)c1,-2,-2,-3,0,1,.,.
C=C(C)[C@@H]1C2=CC(C(=O)OC)=C(C[C@H](C(=C)C)[C@H]3O[C@H]3C3=C[C@H]1OC3=O)O2,3,.,63*,.,0,87*,78*
CC(C)(Cc1cc(CC(C)(C)C(=O)O)cc(C(C)(C)C)c1)C(=O)O,-4,1,21,1,4,.,.
CCCCN(CCCNC(=O)c1ccc2c(c1)NC(=O)CN2C)c1ccccc1,3,.,70*,.,-80,52*,72*
O=C(CSc1nnc(COc2ccccc2)n1Cc1ccco1)NCc1ccco1,16,7,37*,0,-8,44*,54*
Cc1ccc2c(CC(=O)N3CCN(S(=O)(=O)c4ccc5c(c4)OCCO5)CC3)coc2c1,-5,0,27*,3,-3,57*,.
CC(C)(C)NC(=O)C(C1CC1)n1c(=O)c(-c2ccco2)nc2ccccc21 (stereo not drawn),.,.,51*,.,-52,73*,23*
CC(C)C(=O)N(c1cc2sc(=O)oc2c2ccccc12)S(=O)(=O)c1cccs1,-1,21,68*,6,4,9,75*
Clc1ccc(OCCCNCc2ccccc2)c(Br)c1,-1,-13,0,0,2,.,.
CCN(CC)CCN1C(=O)/C(=C\c2ccc(Cl)c([N+](=O)[O-])c2)SC1=Nc1ccc(OC)cc1,5,18,39*,0,1,27*,14*
